Data as given in ChEMBL document CHEMBL1126113, “Para-substituted Phe3 deltorphin analogues: enhanced selectivity of halogenated derivatives for delta opioid receptor sites” (J Med Chem, 1992).

Legend:
[1] = target: Delta-type opioid receptor (Rattus norvegicus, UniProt P33533); experiment: Binding affinity against opioid receptor delta in rats by displacing [3H]DPDPE
Cavia porcellus = species: Cavia porcellus; experiment: Concentration required to inhibit electrically induced twitch by 50% in guinea pig ileum(GPI).; assay type: functional
Mu-type opioid receptor = Mu-type opioid receptor (Rattus norvegicus, UniProt P33535); experiment: Binding affinity against opioid receptor mu in rats by displacing [3H]-DAGO
Mu-type opioid receptor, sequence (P33535 whole entry): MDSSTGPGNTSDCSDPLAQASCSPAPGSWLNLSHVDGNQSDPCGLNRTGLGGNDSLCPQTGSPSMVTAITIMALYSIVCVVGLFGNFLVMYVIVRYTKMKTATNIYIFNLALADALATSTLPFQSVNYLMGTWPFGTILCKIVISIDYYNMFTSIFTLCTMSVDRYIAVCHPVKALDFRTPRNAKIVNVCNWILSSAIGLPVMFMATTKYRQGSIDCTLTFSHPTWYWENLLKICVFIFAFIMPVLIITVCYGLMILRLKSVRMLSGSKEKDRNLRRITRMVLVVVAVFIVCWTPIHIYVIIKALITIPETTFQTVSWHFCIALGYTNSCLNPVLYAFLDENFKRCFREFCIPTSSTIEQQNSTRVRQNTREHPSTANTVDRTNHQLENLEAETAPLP

Mus musculus = species: Mus musculus; experiment: Concentration required to inhibit electrically induced twitch by 50% in mouse vas deferens(MVD).; assay type: functional
Outline: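 Mouse vas deferens field-stimulated at 0.1 Hz, 1 ms, 40 V; twitch recorded with an isometric transducer. Peptide doses added to the aerated bath, with three to four washes at 10-min intervals between doses. IC50 from log-dose curves, normalized against a dermorphin or morphine standard run on each tissue.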

Delta-type opioid receptor, sequence (P33533 whole entry): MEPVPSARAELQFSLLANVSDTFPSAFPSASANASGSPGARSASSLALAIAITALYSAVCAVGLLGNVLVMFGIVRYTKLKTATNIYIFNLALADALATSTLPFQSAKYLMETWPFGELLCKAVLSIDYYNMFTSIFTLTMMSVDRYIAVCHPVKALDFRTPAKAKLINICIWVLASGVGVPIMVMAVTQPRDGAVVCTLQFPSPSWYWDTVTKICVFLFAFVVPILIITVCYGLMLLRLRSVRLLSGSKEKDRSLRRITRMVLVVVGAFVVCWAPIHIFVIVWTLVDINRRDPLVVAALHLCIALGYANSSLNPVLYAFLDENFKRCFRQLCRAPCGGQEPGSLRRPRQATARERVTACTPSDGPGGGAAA

| SMILES | Ki [1] [nM] | IC50 (Cavia porcellus) [nM] | Ki (Mu-type opioid receptor) [nM] | IC50 (Mus musculus) [nM] |
| --- | --- | --- | --- | --- |
| CC(C)[C@H](NC(=O)[C@H](CC(=O)O)NC(=O)[C@H](Cc1ccc(N)cc1)NC(=O)[C@@H](C)NC(=O)[C@@H](N)Cc1ccc(O)cc1)C(=O)N[C@H](C(=O)NCC(N)=O)C(C)C | 33.9 | > 10000 | 506 | 1100 |
| CC(C)[C@H](NC(=O)[C@H](CCC(=O)O)NC(=O)[C@H](Cc1ccc([N+](=O)[O-])cc1)NC(=O)[C@@H](C)NC(=O)[C@@H](N)Cc1ccc(O)cc1)C(=O)N[C@H](C(=O)NCC(N)=O)C(C)C | 101 | > 10000 | 1430 | 430 |
| CC(C)[C@H](NC(=O)[C@H](CCC(=O)O)NC(=O)[C@H](Cc1ccccc1)NC(=O)[C@H](C)NC(=O)[C@@H](N)Cc1ccc(O)cc1)C(=O)N[C@H](C(=O)NCC(=O)O)C(C)C [DELTORPHINE II] | 0.12 | 5200 |  | 0.75 |
| CC(C)[C@H](NC(=O)[C@H](CC(=O)O)NC(=O)[C@H](Cc1ccc(Cl)cc1)NC(=O)[C@@H](C)NC(=O)[C@@H](N)Cc1ccc(O)cc1)C(=O)N[C@H](C(=O)NCC(N)=O)C(C)C | 1.58 | 1800 | 287 | 0.16 |
| CC(C)[C@H](NC(=O)[C@H](CC(=O)O)NC(=O)[C@H](Cc1ccc(I)cc1)NC(=O)[C@@H](C)NC(=O)[C@@H](N)Cc1ccc(O)cc1)C(=O)N[C@H](C(=O)NCC(N)=O)C(C)C | 1.62 | > 10000 | 1410 | 17 |
| CC(C)[C@H](NC(=O)[C@H](CCC(=O)O)NC(=O)[C@H](Cc1ccc(N)cc1)NC(=O)[C@@H](C)NC(=O)[C@@H](N)Cc1ccc(O)cc1)C(=O)N[C@H](C(=O)NCC(N)=O)C(C)C | 48.1 | > 10000 | 2460 | 300 |
| CC(C)[C@H](NC(=O)[C@H](CC(=O)O)NC(=O)[C@H](Cc1ccc(F)cc1)NC(=O)[C@@H](C)NC(=O)[C@@H](N)Cc1ccc(O)cc1)C(=O)N[C@H](C(=O)NCC(N)=O)C(C)C | 0.51 | 1100 | 554 | 3.5 |
| CC(C)[C@H](NC(=O)[C@H](CC(=O)O)NC(=O)[C@H](Cc1ccccc1)NC(=O)[C@@H](C)NC(=O)[C@@H](N)Cc1ccc(O)cc1)C(=O)N[C@H](C(=O)NCC(N)=O)C(C)C [DELTORPHIN C] | 0.24 | 420 | 272 | 0.14 |
| CC(C)[C@H](NC(=O)[C@H](CC(=O)O)NC(=O)[C@H](Cc1ccc([N+](=O)[O-])cc1)NC(=O)[C@@H](C)NC(=O)[C@@H](N)Cc1ccc(O)cc1)C(=O)N[C@H](C(=O)NCC(N)=O)C(C)C | 71.8 | > 10000 | 2390 | 1200 |
| CC(C)[C@H](NC(=O)[C@H](CC(=O)O)NC(=O)[C@H](Cc1ccc(Br)cc1)NC(=O)[C@@H](C)NC(=O)[C@@H](N)Cc1ccc(O)cc1)C(=O)N[C@H](C(=O)NCC(N)=O)C(C)C | 2.39 | 7000 | 4790 | 1.1 |
